From ChEMBL document CHEMBL1287798, “3,5-disubstituted pyranone analogues of highly antifungally active furanones: conversion of biological effect from antifungal to cytostatic” (Bioorg Med Chem Lett, 2010)
Active and inactive are the calls of the source.

Key:
Candida tropicalis = experiment: Antifungal activity against Candida tropicalis 156 by microdilution method; assay type: functional
Pichia kudriavzevii [1] = experiment: Antifungal activity against Candida krusei ATCC 6258 by microdilution method; assay type: functional
Trichosporon beigelii = experiment: Antifungal activity against Trichosporon beigelii 1188 by microdilution method; assay type: functional
Candida parapsilosis = experiment: Antifungal activity against Candida parapsilosis ATCC 22019 by microdilution method; assay type: functional; details: Lodderomyces parapsilosis
Nannizzia gypsea = experiment: Antifungal activity against Microsporum gypseum by microdilution method; assay type: functional
Clavispora lusitaniae = experiment: Antifungal activity against Clavispora lusitaniae 2446/I by microdilution method
Nakaseomyces glabratus = experiment: Antifungal activity against Candida glabrata 20/I by microdilution method; assay type: functional
[2] = test system: Trichophyton mentagrophytes; experiment: Antifungal activity against Trichophyton mentagrophytes 445 by microdilution method; assay type: functional
Candida albicans [3] = experiment: Antifungal activity against Candida albicans ATCC 90028 by microdilution method; assay type: functional
Aspergillus fumigatus = experiment: Antifungal activity against Aspergillus fumigatus 231 by microdilution method; assay type: functional
Candida albicans [4] = experiment: Antifungal activity against Candida albicans ATCC 44859 by microdilution method; assay type: functional
Lichtheimia corymbifera = experiment: Antifungal activity against Absidia corymbifera 272 by microdilution method; assay type: functional
Pichia kudriavzevii [5] = experiment: Antifungal activity against Candida krusei E28 by microdilution method; assay type: functional
HT-29 = experiment: Growth inhibition of human HT-29 cells; assay type: functional, cell-based
L1210 [6] = experiment: Growth inhibition of mouse L1210 cells; assay type: functional, cell-based
HL-60 = experiment: Growth inhibition of human HL60 cells at 10 umol/L; assay type: functional, cell-based
Procedure, shortened: (§1)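 Single-concentration cytostatic screen at 10 µmol L⁻¹ on mouse lymphocytic leukemia L1210 (ATCC CCL 219), human acute lymphoblastic leukemia CCRF-CEM T lymphoblastoid cells (ATCC CCL 119), human promyelocytic leukemia HL-60 (ATCC CCL 240) and human cervix carcinoma HeLa S3 (ATCC CCL 2.2).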

L1210 [7] = experiment: Growth inhibition of mouse L1210 cells at 10 umol/L; assay type: functional, cell-based; procedure, shortened: as §1
CCRF-CEM = experiment: Growth inhibition of human CCRF-CEM cells at 10 umol/L; assay type: functional, cell-based; procedure, shortened: as §1
HeLa S3 = experiment: Growth inhibition of human HeLaS3 cells at 10 umol/L; assay type: functional, cell-based; procedure, shortened: as §1

CC(=O)OCC1C=C(c2cccc(Cl)c2)C(=O)OC1 (stereo unspecified)
≥ 62.5 µM: MIC (Candida tropicalis) | MIC (Pichia kudriavzevii [1]) | MIC (Trichosporon beigelii) | MIC (Candida parapsilosis) | MIC (Nannizzia gypsea) | MIC (Clavispora lusitaniae) | MIC (Nakaseomyces glabratus) | MIC [2] | MIC (Candida albicans [3]) | MIC (Aspergillus fumigatus) | MIC (Candida albicans [4]) | MIC (Lichtheimia corymbifera) | MIC (Pichia kudriavzevii [5])

CC(=O)OCC1C=C(c2ccc(Cl)c(Cl)c2)C(=O)OC1 (stereo unspecified)
7.3 µM: IC50 (L1210 [6])
≥ 62.5 µM: MIC (Candida tropicalis) | MIC (Pichia kudriavzevii [1]) | MIC (Trichosporon beigelii) | MIC (Candida parapsilosis) | MIC (Nannizzia gypsea) | MIC (Clavispora lusitaniae) | MIC (Nakaseomyces glabratus) | MIC [2] | MIC (Candida albicans [3]) | MIC (Aspergillus fumigatus) | MIC (Candida albicans [4]) | MIC (Lichtheimia corymbifera) | MIC (Pichia kudriavzevii [5])
2.45 µM: IC50 (HT-29)

COc1ccc(C2=CC(COC(C)=O)COC2=O)cc1 (stereo unspecified)
≥ 62.5 µM: MIC (Candida tropicalis) | MIC (Pichia kudriavzevii [1]) | MIC (Trichosporon beigelii) | MIC (Candida parapsilosis) | MIC (Nannizzia gypsea) | MIC (Clavispora lusitaniae) | MIC (Nakaseomyces glabratus) | MIC [2] | MIC (Candida albicans [3]) | MIC (Aspergillus fumigatus) | MIC (Candida albicans [4]) | MIC (Lichtheimia corymbifera) | MIC (Pichia kudriavzevii [5])

CC(C)(C)C(=O)OCC1C=C(c2ccc(Br)cc2)C(=O)OC1 (stereo unspecified)
≥ 62.5 µM: MIC (Candida tropicalis) | MIC (Pichia kudriavzevii [1]) | MIC (Trichosporon beigelii) | MIC (Candida parapsilosis) | MIC (Nannizzia gypsea) | MIC (Clavispora lusitaniae) | MIC (Nakaseomyces glabratus) | MIC [2] | MIC (Candida albicans [3]) | MIC (Aspergillus fumigatus) | MIC (Candida albicans [4]) | MIC (Lichtheimia corymbifera) | MIC (Pichia kudriavzevii [5])

CC(C)(C)C(=O)OCC1C=C(c2ccccc2)C(=O)OC1 (stereo unspecified)
≥ 62.5 µM: MIC (Candida tropicalis) | MIC (Pichia kudriavzevii [1]) | MIC (Trichosporon beigelii) | MIC (Candida parapsilosis) | MIC (Nannizzia gypsea) | MIC (Clavispora lusitaniae) | MIC (Nakaseomyces glabratus) | MIC [2] | MIC (Candida albicans [3]) | MIC (Aspergillus fumigatus) | MIC (Candida albicans [4]) | MIC (Lichtheimia corymbifera) | MIC (Pichia kudriavzevii [5])

O=C1OCC(COC(=O)c2ccccc2)C=C1c1cccc(Cl)c1 (stereo unspecified)
≥ 62.5 µM: MIC (Candida tropicalis) | MIC (Pichia kudriavzevii [1]) | MIC (Trichosporon beigelii) | MIC (Candida parapsilosis) | MIC (Nannizzia gypsea) | MIC (Clavispora lusitaniae) | MIC (Nakaseomyces glabratus) | MIC [2] | MIC (Candida albicans [3]) | MIC (Aspergillus fumigatus) | MIC (Candida albicans [4]) | MIC (Lichtheimia corymbifera) | MIC (Pichia kudriavzevii [5])

CC(=O)OCC1C=C(c2ccccc2)C(=O)OC1 (stereo unspecified)
≥ 62.5 µM: MIC (Candida tropicalis) | MIC (Pichia kudriavzevii [1]) | MIC (Trichosporon beigelii) | MIC (Candida parapsilosis) | MIC (Nannizzia gypsea) | MIC (Clavispora lusitaniae) | MIC (Nakaseomyces glabratus) | MIC [2] | MIC (Candida albicans [3]) | MIC (Aspergillus fumigatus) | MIC (Candida albicans [4]) | MIC (Lichtheimia corymbifera) | MIC (Pichia kudriavzevii [5])

CC(C)(C)C(=O)OCC1C=C(c2cccc(Cl)c2)C(=O)OC1 (stereo unspecified)
≥ 62.5 µM: MIC (Candida tropicalis) | MIC (Pichia kudriavzevii [1]) | MIC (Trichosporon beigelii) | MIC (Candida parapsilosis) | MIC (Nannizzia gypsea) | MIC (Clavispora lusitaniae) | MIC (Nakaseomyces glabratus) | MIC [2] | MIC (Candida albicans [3]) | MIC (Aspergillus fumigatus) | MIC (Candida albicans [4]) | MIC (Lichtheimia corymbifera) | MIC (Pichia kudriavzevii [5])

COc1ccc(C2=CC(COC(=O)C(C)(C)C)COC2=O)cc1 (stereo unspecified)
≥ 62.5 µM: MIC (Candida tropicalis) | MIC (Pichia kudriavzevii [1]) | MIC (Trichosporon beigelii) | MIC (Candida parapsilosis) | MIC (Nannizzia gypsea) | MIC (Clavispora lusitaniae) | MIC (Nakaseomyces glabratus) | MIC [2] | MIC (Candida albicans [3]) | MIC (Aspergillus fumigatus) | MIC (Candida albicans [4]) | MIC (Lichtheimia corymbifera) | MIC (Pichia kudriavzevii [5])

CC(C)(C)C(=O)OCC1C=C(c2ccc(Cl)c(Cl)c2)C(=O)OC1 (stereo unspecified)
≥ 62.5 µM: MIC (Candida tropicalis) | MIC (Pichia kudriavzevii [1]) | MIC (Trichosporon beigelii) | MIC (Candida parapsilosis) | MIC (Nannizzia gypsea) | MIC (Clavispora lusitaniae) | MIC (Nakaseomyces glabratus) | MIC [2] | MIC (Candida albicans [3]) | MIC (Aspergillus fumigatus) | MIC (Candida albicans [4]) | MIC (Lichtheimia corymbifera) | MIC (Pichia kudriavzevii [5])

COc1ccc(C2=CC(COC(=O)c3ccccc3)COC2=O)cc1 (stereo unspecified)
≥ 62.5 µM: MIC (Candida tropicalis) | MIC (Pichia kudriavzevii [1]) | MIC (Trichosporon beigelii) | MIC (Candida parapsilosis) | MIC (Nannizzia gypsea) | MIC (Clavispora lusitaniae) | MIC (Nakaseomyces glabratus) | MIC [2] | MIC (Candida albicans [3]) | MIC (Aspergillus fumigatus) | MIC (Candida albicans [4]) | MIC (Lichtheimia corymbifera) | MIC (Pichia kudriavzevii [5])

O=C1OCC(COC(=O)c2ccccc2)C=C1c1ccc(Cl)cc1 (stereo unspecified)
≥ 62.5 µM: MIC (Candida tropicalis) | MIC (Pichia kudriavzevii [1]) | MIC (Trichosporon beigelii) | MIC (Candida parapsilosis) | MIC (Nannizzia gypsea) | MIC (Clavispora lusitaniae) | MIC (Nakaseomyces glabratus) | MIC [2] | MIC (Candida albicans [3]) | MIC (Aspergillus fumigatus) | MIC (Candida albicans [4]) | MIC (Lichtheimia corymbifera) | MIC (Pichia kudriavzevii [5])
2.93 µM: IC50 (HT-29)
inactive: inhibition (HL-60) | inhibition (L1210 [7])

O=C1OCC(CO)C=C1c1ccc(Cl)c(Cl)c1 (stereo unspecified)
inactive: inhibition (HL-60) | inhibition (CCRF-CEM) | inhibition (HeLa S3) | inhibition (L1210 [7])

CC(=O)OCC1C=C(c2ccc(Br)cc2)C(=O)OC1 (stereo unspecified)
≥ 62.5 µM: MIC (Candida tropicalis) | MIC (Pichia kudriavzevii [1]) | MIC (Trichosporon beigelii) | MIC (Candida parapsilosis) | MIC (Nannizzia gypsea) | MIC (Clavispora lusitaniae) | MIC (Nakaseomyces glabratus) | MIC [2] | MIC (Candida albicans [3]) | MIC (Aspergillus fumigatus) | MIC (Candida albicans [4]) | MIC (Lichtheimia corymbifera) | MIC (Pichia kudriavzevii [5])

O=C1OCC(COC(=O)c2ccccc2)C=C1c1ccc(Cl)c(Cl)c1 (stereo unspecified)
≥ 62.5 µM: MIC (Candida tropicalis) | MIC (Pichia kudriavzevii [1]) | MIC (Trichosporon beigelii) | MIC (Candida parapsilosis) | MIC (Nannizzia gypsea) | MIC (Clavispora lusitaniae) | MIC (Nakaseomyces glabratus) | MIC [2] | MIC (Candida albicans [3]) | MIC (Aspergillus fumigatus) | MIC (Candida albicans [4]) | MIC (Lichtheimia corymbifera) | MIC (Pichia kudriavzevii [5])
5.9 µM: IC50 (L1210 [6])

O=C1OCC(COC(=O)c2ccccc2)C=C1c1ccccc1 (stereo unspecified)
≥ 62.5 µM: MIC (Candida tropicalis) | MIC (Pichia kudriavzevii [1]) | MIC (Trichosporon beigelii) | MIC (Candida parapsilosis) | MIC (Nannizzia gypsea) | MIC (Clavispora lusitaniae) | MIC (Nakaseomyces glabratus) | MIC [2] | MIC (Candida albicans [3]) | MIC (Aspergillus fumigatus) | MIC (Candida albicans [4]) | MIC (Lichtheimia corymbifera) | MIC (Pichia kudriavzevii [5])

CC(C)(C)C(=O)OCC1C=C(c2ccc(Cl)cc2)C(=O)OC1 (stereo unspecified)
≥ 62.5 µM: MIC (Candida tropicalis) | MIC (Pichia kudriavzevii [1]) | MIC (Trichosporon beigelii) | MIC (Candida parapsilosis) | MIC (Nannizzia gypsea) | MIC (Clavispora lusitaniae) | MIC (Nakaseomyces glabratus) | MIC [2] | MIC (Candida albicans [3]) | MIC (Aspergillus fumigatus) | MIC (Candida albicans [4]) | MIC (Lichtheimia corymbifera) | MIC (Pichia kudriavzevii [5])

CC(=O)OCC1C=C(c2ccc(Cl)cc2)C(=O)OC1 (stereo unspecified)
≥ 62.5 µM: MIC (Candida tropicalis) | MIC (Pichia kudriavzevii [1]) | MIC (Trichosporon beigelii) | MIC (Candida parapsilosis) | MIC (Nannizzia gypsea) | MIC (Clavispora lusitaniae) | MIC (Nakaseomyces glabratus) | MIC [2] | MIC (Candida albicans [3]) | MIC (Aspergillus fumigatus) | MIC (Candida albicans [4]) | MIC (Lichtheimia corymbifera) | MIC (Pichia kudriavzevii [5])
